Source: PubChem (several laboratories)
Sampled rows, rich in hits. Any-hit rate of the full collection: about 2.3%.
TRPC4 potent = allosterically enhances the mouse TRPC4 cation channel. HEK293 TRPC4beta/mu-opioid, DAMGO EC20, Fluo-4 Ca2+ flux; active compounds read high. B-score at 10 µM. hit rate 0.42% among 310,000;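 active means B-score of calcium response area above 5 SD of library B-scores, with initial fluorescence ratio within 5 SD of library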
TRPC6 act = activates the mouse TRPC6 cation channel; Q61143; B-score at 10 µM; hit rate 0.13% among 310,000; HEK293-TRPC6 membrane potential dye fluorescence; active compounds read high;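 active means B-score of the integrated fluorescence ratio above library mean plus 3 SD, and starting fluorescence ratio within library mean plus 5 SD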;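 further: higher score means more depolarization so channel activation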
DNA FID counter = fluorescent intercalator displacement, NS3 helicase counter-screen | DNA fluorescent intercalator displacement, fluorescence | inhibition, % at 7.9 µM | hit rate 0.17% among 290,000 | AID 1845; in the data active means inhibition above about 37%;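 further: higher means more ethidium bromide displaced from hairpin DNA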
TRPC4 inh = inhibitors of mouse TRPC4 channel; B-score at 10 µM; HEK293 TRPC4beta/mu-opioid, DAMGO-evoked Fluo4 calcium flux; active compounds read low; Q9QUQ5; hit rate 0.39% among 300,000;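 active means B-score over 3 SD under the library average, no early fluorescence shift, positive overall ratio signal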
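test system = HEK293 cells with stable TRPC4beta plus mu-opioid receptor expression | detection = Fluo4 Ca2+ flux fluorescence | read-out = integrated fluorescence ratio relative to baseline, converted to per-well B score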
TRPC4 agonist = opens the mouse TRPC4 cation channel. AID 2237. hit rate 0.49% among 310,000. HEK293 TRPC4beta/mu-opioid, Fluo4 calcium fluorescence; active compounds read high. B-score at 10 µM;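 active means B-score above 5 SD of library B-scores, and initial fluorescence ratio not above library mean plus 5 SD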;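 further: positive B-score marks a calcium rise read as TRPC4 activation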
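Incubation: 45 min room-temperature Fluo4 loading, 110 s read / System: HEK293 cells stably co-expressing mouse TRPC4beta and mu-opioid receptor / Signal: Fluo4 fluorescence, kinetic / Control set: buffer (low) and maximal DAMGO (high) / Measure: integrated baseline-normalised fluorescence ratio, converted to per-well B score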
TRPC6 inhibitor = mouse TRPC6 channel inhibition. hit rate 1.1% among 310,000. AID 2553. HEK293-TRPC6, membrane potential dye, ACh-evoked depolarization; active compounds read low. B-score at 10 µM. Q61143;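 active means B-score under library mean minus 3 SD, initial fluorescence not abnormally high, positive integrated signal ratio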;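 further: B-score derived from integrated fluorescence ratio over the kinetic read; more negative B-score means stronger inhibition of depolarization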
TRPC4 sel inh 2 = second check of whether TRPC6 inhibitors also affect mouse TRPC4; hit rate 42% among 920; HEK293 TRPC4/MOR, membrane potential dye fluorescence; channel activated by saturating DAMGO dose; inhibition, % at 10 µM; AID 2776; shares compounds with TRPC6 inhibitor;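 active means compounds whose fluorescence signal differed from control wells by over 3 SD, either direction, in both duplicate plates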
TRPC4 spec = mouse TRPC4 off-target activity of TRPC6 inhibitors | shares compounds with TRPC6 inhibitor | hit rate 61% among 920 | activity change, negative = inhibition, % at 10 µM | HEK293 TRPC4/mu-opioid, membrane potential fluorescence;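 active means rise or fall in signal beyond 3 SD of buffer-only wells in both replicate plates, either sign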;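 further: integrated kinetic ratio of fluorescence range over baseline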
HEK293 MPD ctr 2-1 = second counter-screen for TRPC6 inhibitors: parental HEK293 cells | hit rate 31% among 920 | signal change vs control, % at 10 µM | shares compounds with TRPC6 inhibitor | parental HEK293 membrane potential dye fluorescence; maximal acetylcholine challenge after compound addition;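 active means membrane potential signal moving either way by over 3 SD of the maximum-effect control, in both duplicate plates, meaning non-specific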
HEK293 MPD ctr-1 = counter-screen for TRPC6 inhibitors: effect in parental HEK293 cells; AID 2780; membrane potential signal change, % at 10 µM; parental HEK293 membrane potential dye fluorescence; hit rate 60% among 920; shares compounds with TRPC6 inhibitor;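 active means membrane potential signal shifting up or down by more than 3 SD of buffer-only wells, on both duplicate plates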
HEK293 MPD ctr-2 = counter-screen for TRPC6 modulators: effect in parental HEK293 cells; shares compounds with TRPC6 inhibitor; membrane potential dye fluorescence; membrane potential signal change, % at 10 µM; hit rate 51% among 2,400;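 active means membrane potential signal moves up or down beyond 5 SD from buffer-only wells, on both duplicate plates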
HEK293 MPD ctr 2-2 = second check of TRPC6 modulator effects in parental HEK293 cells; inhibition, % at 10 µM; hit rate 14% among 2,400; membrane potential dye fluorescence; after compound, maximal acetylcholine stimulation; AID 488926; shares compounds with TRPC6 inhibitor;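 active means membrane potential signal drops by more than 5 SD from the mean control signal, in both duplicate plates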
TRPC4 ctr mod = selectivity of TRPC6 modulators against mouse TRPC4; HEK293 TRPC4/mu-opioid, membrane potential fluorescence; shares compounds with TRPC6 inhibitor; hit rate 69% among 2,400; percent change from control (negative = decrease, positive = increase), % at 10 µM; AID 488927;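 active means membrane potential signal moved up or down beyond 5 SD of buffer control wells, in both duplicate plates, actives on both sides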
TRPC4/MOR inh 2 = mouse TRPC4 off-target activity of TRPC6 modulators, second screen | shares compounds with TRPC6 inhibitor | HEK293 TRPC4/mu-opioid, membrane potential dye fluorescence; stimulated with maximal-effect DAMGO | inhibition, % at 10 µM | hit rate 55% among 2,400;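 active means drop in membrane potential signal beyond 5 SD of the control wells in both duplicate plates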;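 further: TRPC4 counter screen for TRPC6 hits run under conditions tuned for TRPC6 not TRPC4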
TRPC6 block conf = confirmation of mouse TRPC6 inhibitors; shares compounds with TRPC6 inhibitor; AID 488960; inhibition, % at 10 µM; hit rate 43% among 3,300; HEK293-TRPC6, membrane potential dye, ACh-evoked depolarization;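 active means fluorescence ratio falls more than 5 SD below the full-stimulation control mean, in both duplicate runs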;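 further: integrated fluorescence ratio of peak minus minimum over baseline after agonist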
TRPC6 act confirm = confirmation of mouse TRPC6 activators | shares compounds with TRPC6 inhibitor | HEK293-TRPC6 membrane potential dye fluorescence, FDSS | activation, % at 10 µM | hit rate 11% among 2,800 | AID 488961;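 active means ratio signal rise beyond 5 SD above unstimulated control wells' mean, seen in both duplicate runs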
Hits are given with their value; n = inactive; x = no result given.

SMILES	TRPC4 potent	TRPC6 act	DNA FID counter	TRPC4 inh	TRPC4 agonist	TRPC6 inhibitor	HEK293 MPD ctr-2	HEK293 MPD ctr 2-2	TRPC4 ctr mod	TRPC4/MOR inh 2	TRPC6 block conf	others
COc1ccc(N=c2cc(-c3ccc(O)cc3)oc3ccccc23)cc1	n	n	n	n	n	-6.07	-93.5%	n	-28.0%	64.0%	41.0%	TRPC6 act confirm=n
COc1ccc(N2CC(C(=O)N[C@@H](C)C(=O)NCCc3ccccc3)CC2=O)cc1 (some centres not stated)	n	n	n	n	n	n	x	x	x	x	x
CCOC(=O)N1CCC(Nc2ccc3nnc(-c4ccccc4)n3n2)CC1	n	n	n	n	n	-5.5	n	n	n	n	68%
CCOC(=O)c1cnc2c(OC)cccc2c1NCc1cccnc1	n	n	n	n	n	-7.5	x	x	x	x	83%	TRPC4 sel inh 2=n;TRPC4 spec=n;HEK293 MPD ctr 2-1=-15%;HEK293 MPD ctr-1=n;TRPC6 act confirm=n
CCOC(=O)c1ccc2c(c1)n(CCCS(=O)(=O)[O-])c(/C=C/c1ccc(Cl)cc1)[n+]2CC	n	n	n	n	n	-7.4	-333%	n	-60%	61%	58%	TRPC6 act confirm=n
COc1cccc(-c2cc(C(=O)NCCCN3CCOCC3)no2)c1	n	n	n	n	n	n	x	x	x	x	x
O=C(Nc1ccccc1Cl)Nc1ccnn1C1CCN(C(=O)CCN2CCCO2)CC1	n	n	n	n	n	n	x	x	x	x	x
COC(=O)c1c(NC(=O)c2ccccc2)sc2c1CC(C)(C)NC2(C)C	n	n	n	n	n	n	x	x	x	x	x
Cc1ccc(S(=O)(=O)N2CCC(=O)N(CCOC(=O)Nc3ccc(C)c(C)c3)CC2)cc1	n	n	n	n	n	-6.9	x	x	x	x	n	TRPC4 sel inh 2=n;TRPC4 spec=n;HEK293 MPD ctr 2-1=n;HEK293 MPD ctr-1=n
CN(C)CC/C=C1/c2cc(F)ccc2Sc2ccc(Cl)cc21	n	n	x	n	n	-5.3	n	n	9.5%	58%	n	TRPC6 act confirm=n
CC1(C)CC(=O)C2=C(C1)NC1=C(C(=O)c3ccccc31)C2c1cc([N+](=O)[O-])ccc1O (configuration not stated)	n	n	n	n	n	-5.4	n	n	-13%	66%	42%	TRPC6 act confirm=n
C=CCN1CCN(C(=O)c2cc3c(s2)CCCC3)CC1	n	n	n	n	n	n	x	x	x	x	x
CCOC(=O)c1c(NC(=O)/C=C\C(=O)O)sc(C)c1-c1ccccc1	n	n	n	n	n	n	x	x	x	x	x
